# Test results: ChEMBL document CHEMBL1134611, “Agonist activity at the kinin B1 receptor: structural requirements of the central tetrapeptide” (J Med Chem, 2001)
# The source made the active and inactive calls. The calls are words filed in the database; no cut-off is given here. Numbered stars: 1 amine (or outer) side, 2 acyl side, 3 side chain; on linkers, the order of the positions; unused ones are H or OH. Square brackets hold non-standard residues; d marks the D form. Peptide text beside a SMILES is read from it. X2 = O=C(C1(N[*:1])CCCCCCCCCCC1)[*:2]; X1 = O=C(C1(N[*:1])CCCCCCCC1)[*:2]; 12Ado = NCCCCCCCCCCCC(=O)O; Ac8c = NC1(C(=O)O)CCCCCCC1; Ac7c = NC1(C(=O)O)CCCCCC1; Ac6c = NC1(C(=O)O)CCCCC1
# Biological target: T1, B1 bradykinin receptor (Rattus norvegicus) (UniProt P97583)
# T1 sequence (whole entry): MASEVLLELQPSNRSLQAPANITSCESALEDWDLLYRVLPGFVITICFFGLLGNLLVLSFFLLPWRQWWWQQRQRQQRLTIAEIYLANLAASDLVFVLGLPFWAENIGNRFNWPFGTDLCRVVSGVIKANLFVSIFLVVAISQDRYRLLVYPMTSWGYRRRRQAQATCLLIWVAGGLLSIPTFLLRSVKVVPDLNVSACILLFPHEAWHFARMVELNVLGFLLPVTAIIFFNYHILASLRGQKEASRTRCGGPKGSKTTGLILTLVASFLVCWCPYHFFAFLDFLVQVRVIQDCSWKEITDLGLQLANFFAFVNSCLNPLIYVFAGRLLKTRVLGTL
# Experiment: Agonistic activity against Bradykinin receptor B1 of rat ileum longitudinal smooth muscle
# Assay type: functional, tissue-based
# Method in brief: (§1)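 Rat ileum longitudinal muscle-myenteric plexus strips in oxygenated (95% O2, 5% CO2) Krebs' solution with indomethacin and guanethidine (3 µM each), chlorpheniramine and atropine (1 µM each). Cumulative concentration-response curves of contraction, run with thiorphan, bestatin and captopril (1 µM each). pD2 = -log molar agonist concentration giving 50% of maximal effect; mean ± SEM, 4-10 experiments.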
row,pD2,Compound
1,5.1,NCCCC[C@H](N)C(=O)N[C@@H](CCCN=C(N)N)C(=O)NCC(=O)NC1(C(=O)NCC(=O)N[C@@H](CO)C(=O)N2CCC[C@H]2C(=O)N[C@@H](Cc2ccccc2)C(=O)O)CCCCC1 (H-KRG[Ac6c]GSPF-OH)
2,5.4,NCCCC[C@H](N)C(=O)N[C@@H](CCCN=C(N)N)C(=O)NCC(=O)NC1(C(=O)NCC(=O)N[C@@H](CO)C(=O)N2CCC[C@H]2C(=O)N[C@@H](Cc2ccccc2)C(=O)O)CCCCCC1 (H-KRG[Ac7c]GSPF-OH)
3,5.7,NCCCC[C@H](N)C(=O)N[C@@H](CCCN=C(N)N)C(=O)NCC(=O)NC1(C(=O)NCC(=O)N[C@@H](CO)C(=O)N2CCC[C@H]2C(=O)N[C@@H](Cc2ccccc2)C(=O)O)CCCCCCC1 (H-KRG[Ac8c]GSPF-OH)
4,5.4,NCCCC[C@H](N)C(=O)N[C@@H](CCCN=C(N)N)C(=O)NCC(=O)NC1(C(=O)NCC(=O)N[C@@H](CO)C(=O)N2CCC[C@H]2C(=O)N[C@@H](Cc2ccccc2)C(=O)O)CCCCCCCC1 (H-KRG[X1]GSPF-OH)
5,5.5,NCCCC[C@H](N)C(=O)N[C@@H](CCCN=C(N)N)C(=O)NCC(=O)NC1(C(=O)NCC(=O)N[C@@H](CO)C(=O)N2CCC[C@H]2C(=O)N[C@@H](Cc2ccccc2)C(=O)O)CCCCCCCCCCC1 (H-KRG[X2]GSPF-OH)
6,6,NCCCC[C@H](N)C(=O)N[C@@H](CCCN=C(N)N)C(=O)NCCCCCCCCCCCC(=O)N[C@@H](CO)C(=O)N1CCC[C@H]1C(=O)N[C@@H](Cc1ccccc1)C(=O)O (H-KR[12Ado]SPF-OH)

# Biological target: T1, B1 bradykinin receptor (Rattus norvegicus)
# Experiment: Agonistic activity against Bradykinin receptor B1 of rat ileum longitudinal smooth muscle; Inactive
# Assay type: functional, tissue-based
# Method in brief: as §1
row,IA,Compound
1,inactive,NCCCC[C@H](N)C(=O)N[C@@H](CCCN=C(N)N)C(=O)NC1(C(=O)N[C@@H](CO)C(=O)N2CCC[C@H]2C(=O)N[C@@H](Cc2ccccc2)C(=O)O)CCCCCC1 (H-KR[Ac7c]SPF-OH)
2,inactive,H-KRGGGSPF-OH
